Source: PubChem BioAssay
Neddyl block = blocks human cullin neddylation | TR-FRET cullin neddylation, biochemical | AID 651699 | calls only at 25 µM | P61081+Q13564 | 360,000 compounds, 0.58% hits; in the data active means inhibition above about 36%
MT1-MMP act inh = blocks activation of human MT1-MMP; P50281; HT1080 RFP-PRO-GFP cells, GFP/RFP ratio fluorescence, overnight; percent of plate control window, DMSO zero; GFP/RFP ratio change, % at 20 µM; 360,000 compounds, 0.061% hits; AID 651647;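 active means GFP/RFP ratio change of at least 30% with cell ATP level not reduced by more than half and red fluorescence within 50% of control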
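Compound: 20 µM single dose, 1% DMSO / System: HT1080 RFP-PRO-GFP cells / Controls: DMSO and RFP-L50D-GFP cell wells / Read-out basis: GFP/RFP fluorescence ratio / Schedule: overnight compound exposure at 37 °C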
proKLK7 act = proKLK7 (human) activation, primary screen; P49862; purified proKLK7, EDANS-DABCYL substrate fluorescence; 100% is mature enzyme control, 0% vehicle; activation, % at 7 µM; 370,000 compounds, 0.9% hits; AID 652039;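 active means activation above the mean of all tested compounds plus 3 SD, computed per campaign excluding outliers beyond control limits, cut at about 13% in these data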
Target sequence (P49862 whole entry, looked up): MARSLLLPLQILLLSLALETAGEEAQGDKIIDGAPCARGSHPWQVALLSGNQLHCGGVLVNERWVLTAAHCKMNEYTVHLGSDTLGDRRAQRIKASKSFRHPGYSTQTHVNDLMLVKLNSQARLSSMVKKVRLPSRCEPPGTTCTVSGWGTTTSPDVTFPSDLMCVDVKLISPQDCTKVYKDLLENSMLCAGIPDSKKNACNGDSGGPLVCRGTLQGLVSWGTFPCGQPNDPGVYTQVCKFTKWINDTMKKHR
SKN-1 inh = blocks SKN-1 activity in C. elegans; 360,000 compounds, 0.49% hits; C. elegans VP596 Pgst-4::GFP/RFP ratio, acrylamide-induced, 24 h; inhibition, % at 21.8 µM;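 active means interference check ratio from 0.5 to 1.5 plus GFP to RFP signal ratio inhibition reaching or exceeding a fixed threshold, cut at about 30% in these data, passing the limit was not always enough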
Tn7 DDE FP = inhibitors of Tn7 peptide binding to human fibrin DD(E); AID 720508; FP displacement of FITC-Tn7 peptide from fibrin DD(E); 0% = median of compound wells per plate; inhibition, % at 8.3 µM; P02675; 370,000 compounds, 0.13% hits;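 active means inhibition above the mean of compounds falling within the control limits plus 3 SD of them, cut at about 14% in these data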;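 further: 0% = plate median of compound wells and 100% = 10 µM Aha-Tn7 peptide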
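Assay system: Fibrin-DD(E) protein isolated from polymerized human fibrin clots; read-out basis: percent inhibition; medium: Tris/NaCl/CaCl2 buffer, pH 7.8; signal: FP measurement; incubation: 10 min plus 3 h, room temperature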
Tn6 DDE FP = inhibitors of Tn6 peptide binding to human fibrin DD(E); P02675; 370,000 compounds, 0.21% hits; AID 720509; inhibition, % at 8.3 µM; Fibrin DD(E) TRITC-Tn6 fluorescence polarization displacement;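 active means inhibition above a per-campaign cutoff: mean of compounds within control limits plus 3 SD, cut at about 15% in these data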;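 further: 0% = median of all compound wells on the plate and 100% = blocking peptide control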
Neddyl conf = cullin neddylation inhibition, confirmation; shares compounds with Neddyl block; TR-FRET cullin neddylation biochemical assay; calls only at 25 µM; 1,800 compounds, 13% hits; in the data active means inhibition above about 40%;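 further: neddylation substrate is the cullin 1 ring ligase complex with SKP2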
The depositor's hits bear a star; i = inactive; · = no result shown; + = active, no number; ! = a repeat was not active. Sampled rows, rich in hits. Any-hit rate of the full collection: about 2.2%.

SMILES | Neddyl block | MT1-MMP act inh | proKLK7 act | SKN-1 inh | Tn7 DDE FP | Tn6 DDE FP | Neddyl conf
O=C(CCCN1C(=O)/C(=C/c2cccs2)SC1=S)Nc1cc([N+](=O)[O-])ccc1O | i | 5 | 0 | 9 | -3 | -8 | ·
COc1cccc(-c2ccc(C#N)c(OC(=O)c3ccc(Cl)cc3)n2)c1 | + | -3 | -33 | -4 | -1 | 4 | i
CCOC(=O)C1CCCN(C(=O)COc2ccc(N(C)S(=O)(=O)c3ccc(F)cc3)cc2)C1 (stereo unspecified) | i | 6 | 1 | -10 | -5 | 0 | ·
CN(CCO)S(=O)(=O)c1ccc2c(c1)C(=NO)c1cc(S(=O)(=O)N(C)CCO)ccc1-2 | + | -1 | 11 | 12 | 2 | -1 | i
Cc1ccc(NC(=S)NC(=O)C2CC2)c(C)c1 | i | 0 | 0 | 45* | -4 | -1 | ·
O=C1CCC/C(=N\NC(=O)c2ccc(CSc3cccc4cccnc34)cc2)C1 | + | -2 | -6 | -2 | 5 | -8 | i
COC(=O)C1C(O)=C(C(C)=Nc2cccc3ccccc23)C(=O)CC1(C)C (stereo unspecified) | + | 3 | -4 | 7 | 5 | -3 | i
O=C(Nc1ccccc1)c1ccc(-c2ccccc2)s1 | i | -1 | 2 | 9 | 2 | -6 | ·
Cn1/c(=N/N=C/c2ccccn2)sc2ccccc21 | i | 3 | -1 | 42* | -6 | -3 | ·
CC(C)[N+]1=C2C=CC=CC=C2SC12C([N+](=O)[O-])=CC(=[N+]([O-])[O-])C=C2[N+](=O)[O-] (stereo unspecified) | + | 5 | 0 | -1 | -1 | -1 | i
Cc1ccc(C(=O)Cn2c(N3CCOCC3)nc3c2c(=O)n(C)c(=O)n3C)cc1 | i | 3 | 0 | 1 | 1 | 2 | ·
COC(=O)c1cc2ccccc2c(-c2c(OC)c(C(=O)OC)cc3ccccc23)c1OC | + | 8 | -4 | -4 | -1 | 2 | i
Nc1nc2n(n1)C(c1cccc(Br)c1)CC(c1ccc(F)cc1)N2 (stereo unspecified) | + | -4 | 0 | 10 | -11 | -4 | i
Nc1c(C(=O)Nc2ccc3c(c2)OCCO3)nnn1Cc1cccc(F)c1 | + | 5 | -5 | 3 | 5 | 1 | i
Cc1ccc(S(=O)(=O)N(C)C)cc1NC(=O)c1sccc1Cl | i | 2 | 0 | -6 | 1 | -7 | ·
CCc1ccc(S(=O)(=O)c2n[nH]n3c2nc(=O)c2ccccc23)cc1 | + | 0 | -2 | -1 | -7 | 3 | i
COc1ccc(-n2cnnc2SCC(=O)Nc2ccc(C(N)=O)cc2)cc1 | i | 5 | -1 | 11 | -4 | -3 | ·
COc1cc(NC(=O)Cc2ccccc2)ccc1NC(=O)c1ccccc1 | + | -1 | 1 | 8 | 4 | 2 | i
COC(=O)c1ccc(-c2ccc(Cl)cc2)nc1C | i | -2 | -1 | 51* | 1 | 1 | ·
COC(=O)CSc1nnc(SCc2ccc(OC)cc2)s1 | i | 2 | 0 | 39* | 1 | 8 | ·
O=C(NNC(=O)c1ccccc1-n1cccc1)c1ccc(Cl)c(Cl)c1 | i | -2 | 0 | 14 | 0 | 2 | ·
CN(C)c1cccc(C(=O)NCc2ccc3c(c2)OCO3)c1 | + | -5 | 0 | 7 | -2 | 6 | +
O=C(C=Cc1ccco1)c1ccc2ccccc2c1 | i | -10 | -2 | 63* | -3 | -3 | ·
O=[N+]([O-])c1cccc2ccc(/C=C/c3ccc(F)cc3)nc12 | i | 3 | 0 | 36* | 1 | -13 | ·
COC(=O)c1ccccc1NC(=O)N1CCCC1 | + | 0 | 1 | 16 | 3 | 10 | i
SMILES | Neddyl block | MT1-MMP act inh | proKLK7 act | SKN-1 inh | Tn7 DDE FP | Tn6 DDE FP | Neddyl conf
CC12CCC(=O)N1C(C(=O)Nc1nc(-c3ccc(F)c(F)c3)cs1)CS2 (stereo unspecified) | i | -1 | 1 | -1 | 2 | -10 | ·
Cc1ccc(-c2nc3ccc(C)cn3c2Cc2ccccc2C(F)(F)F)cc1 | i | 0 | 0 | 3 | 6 | 1 | ·
COc1cccc(NC(=O)CSc2nc3ncc(Br)cc3[nH]2)c1 | i | 0 | 1 | 5 | 0 | -6 | ·
CC(=O)Nc1ccc(NC(=O)COC(=O)c2ccc(S(=O)(=O)NCc3ccco3)cc2)cc1 | i | 3 | 0 | -7 | -4 | 6 | ·
Cc1cc(OCC(O)CN2CCN(C)CC2)ccc1C(C)C (stereo unspecified) | i | 2 | -1 | 36*! | -1 | 6 | ·
C=CCNC(=S)/N=c1/ccccn1CCC | + | 5 | 2 | -12 | -11 | 4 | i
CCCCCn1c(=O)[nH]c2cc(C(=O)NCCN3CCC(C)CC3)ccc2c1=O | i | -2 | · | -9 | · | · | ·
O=C(NNc1cccc(Cl)n1)C(F)(F)F | i | -6 | 0 | 5 | -1 | 2 | ·
COc1ccc(CNC(=O)CSc2cccc3cccnc23)cc1 | + | 2 | -1 | -3 | -9 | -1 | i
COCCOC(=O)C(C#N)c1nc2ccccc2nc1N1CCCC1 (stereo unspecified) | + | -3 | 0 | 18 | -4 | -4 | i
CC(C)Cc1csc(NC(=O)c2ccccc2Cl)c1C(=O)O | i | 4 | 0 | 4 | 6 | -9 | ·
COC(=O)c1ccc(C(=O)OC)c(NC(=O)CN2CCN(c3ccccc3)CC2)c1 | i | 1 | 0 | 0 | 2 | 9 | ·
CCNC(=S)NNC(=O)c1cc(-c2cccc(OCC)c2)nc2ccccc12 | i | 6 | -1 | 6 | -7 | 7 | ·
COCCCNC(=S)N(CCO)Cc1cc2cc3c(cc2[nH]c1=O)OCO3 | + | -3 | 2 | 7 | -6 | 4 | i
N/C(=N\N=C\c1cccc([N+](=O)[O-])c1)c1nonc1N | i | 3 | 0 | 26 | -2 | 1 | ·
Cc1cc(=O)oc2cc(OCC(=O)NCCCn3ccnc3)ccc12 | i | 2 | 1 | 3 | -1 | 5 | ·
Fc1ccccc1NC(=S)NN(Cc1ccccc1)c1ccccc1 | i | -2 | 1 | 39* | 1 | -2 | ·
